According to ChEMBL document CHEMBL5674874, “BRD4 facilitates DNA damage response and represses CBX5/Heterochromatin protein 1 (HP1)” (Oncotarget, 2017):
The source made the active and inactive calls. The calls are words filed in the database; no cut-off is given here.

Tests used:
[1] = test system: A2780; experiment: Cytotoxicity against human A2780 cells assessed as reduction in cell viability after 3 days by XTT assay; assay type: functional, cell-based; details: A2780, 72 h
Method in brief: (§1)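 Ovarian cancer lines in RPMI with 10% heat-inactivated FBS were seeded at 2,000-4000 cells/well in triplicate. Drug from DMSO stock was added 24hr later, and XTT was read 3 days after drug addition. Proliferation is relative to negative control, and IC50 was calculated from the individual XTT data points.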

[2] = target: Bromodomain-containing protein 4 (Homo sapiens) (UniProt O60885); details: OVCAR-8, dose 500.0 nM, time 24.0 hrs
[3] = test system: SK-OV-3; experiment: Induction of DNA damage response in human SK-OV-3 cells assessed as CHK1 Ser345 phosphorylation at 2.5 uM in presence of 2.5 nM CHK1 inhibitor LY2606368 after 24 hrs by Western blot analysis; assay type: functional, cell-based
Method in brief: (§2)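 Cells were exposed to JQ1 (2.5 μM) and/or LY2606368 (2.5 nM) for 24hr. Sub-confluent cells were lysed in 1% NP40 buffer with protease and phosphatase inhibitors, and protein was measured by BCA. Total lysates were blotted for phospho-CHK1 (Ser345) and CHK1 with GAPDH as loading control, using HRP chemiluminescence detection. Blots were repeated three times.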

[4] = test system: OVCAR-5; experiment: Cytotoxicity against human OVCAR-5 cells assessed as reduction in cell viability after 3 days by XTT assay; assay type: functional, cell-based; details: OVCAR-5, 72 h; method in brief: as §1
[5] = test system: IGROV-1; experiment: Induction of DNA damage response in human IGROV-1 cells assessed as CHK1 Ser345 phosphorylation at 2.5 uM in presence of 2.5 nM CHK1 inhibitor LY2606368 after 24 hrs by Western blot analysis; assay type: functional, cell-based; method in brief: as §2
[6] = test system: OVCAR-8; experiment: Induction of cell cycle arrest in human OVCAR-8 cells assessed as accumulation of cells at G1 phase at 2.5 uM for 20 hrs by propidium iodide staining based flow cytometry; assay type: functional
[7] = target: Bromodomain-containing protein 4 (Homo sapiens) (UniProt O60885); details: OVCAR-8, dose 500.0 nM, time 24.0 hrs; remark: listed apart in the source
[8] = test system: OVCAR-8; experiment: Effect on gamma-H2AX phosphorylation in nucleus of human OVCAR-8 cells at 2.5 uM for 20 hrs by immunofluorescent staining; assay type: functional, cell-based
Method in brief: (§3)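 Cells were serum-starved for 16hr, then given JQ1 2.5 μM and/or LY2606368 10 nM for 20hr. They were fixed in 4% paraformaldehyde, permeabilized with 0.25% Triton X-100, and blocked in 10% goat serum. γ-H2AX (Ser139/Tyr142) antibody at 1:200 was applied for 2hr, then an Alexa Fluor secondary for 1hr at 4°C. Signal was read by flow cytometry.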

[9] = test system: OVCAR-8; experiment: Induction of DNA damage response in human OVCAR-8 cells assessed as CHK1 Ser345 phosphorylation at 2.5 uM in presence of 2.5 nM CHK1 inhibitor LY2606368 after 24 hrs by Western blot analysis; assay type: functional, cell-based; method in brief: as §2
[10] = test system: SK-OV-3; experiment: Cytotoxicity against human SK-OV-3 cells assessed as reduction in cell viability after 3 days by XTT assay; assay type: functional, cell-based; details: SK-OV-3, 72 h; method in brief: as §1
[11] = test system: OVCAR-3; experiment: Cytotoxicity against human OVCAR-3 cells assessed as reduction in cell viability after 3 days by XTT assay; assay type: functional, cell-based; details: OVCAR-3, 72 h; method in brief: as §1
[12] = test system: OVCAR-3; experiment: Induction of DNA damage response in human OVCAR-3 cells assessed as CHK1 Ser345 phosphorylation at 2.5 uM in presence of 2.5 nM CHK1 inhibitor LY2606368 after 24 hrs by Western blot analysis; assay type: functional, cell-based; method in brief: as §2
[13] = test system: OVCAR-5; experiment: Induction of DNA damage response in human OVCAR-5 cells assessed as CHK1 Ser345 phosphorylation at 2.5 uM in presence of 2.5 nM CHK1 inhibitor LY2606368 after 24 hrs by Western blot analysis; assay type: functional, cell-based; method in brief: as §2
[14] = test system: OVCAR-8; experiment: Effect on gamma-H2AX expression in human OVCAR-8 cells at 2.5 uM for 20 hrs by immunofluorescent staining; assay type: functional, cell-based; method in brief: as §3
[15] = test system: A2780; experiment: Induction of DNA damage response in human A2780 cells assessed as CHK1 Ser345 phosphorylation at 2.5 uM in presence of 2.5 nM CHK1 inhibitor LY2606368 after 24 hrs by Western blot analysis; assay type: functional, cell-based; method in brief: as §2
[16] = test system: OVCAR-8; experiment: Cytotoxicity against human OVCAR-8 cells assessed as reduction in cell viability after 3 days by XTT assay; assay type: functional, cell-based; details: OVCAR-8, 72 h; method in brief: as §1
[17] = test system: OVCAR-8; experiment: Cytotoxicity against human OVCAR-8 cells assessed as reduction in cell viability at 10 nM in presence of siCBX5 after 3 days by XTT assay; assay type: functional, cell-based; details: time 3.0 day
Method in brief: (§4)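 Cells were transfected with siRNA (final 20nM, DharmaFECT1) and seeded in 3 replicates 24hr later. Drug was added 24hr after seeding. Viability was read by XTT and normalized to siNeg-transfected cells.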

[18] = test system: OVCAR-3; experiment: Cytotoxicity against human OVCAR-3 cells assessed as reduction in cell viability at 10 nM in presence of siCBX5 after 3 days by XTT assay; assay type: functional, cell-based; details: time 3.0 day; method in brief: as §4
[19] = test system: OVCAR-5; experiment: Cytotoxicity against human OVCAR-5 cells assessed as reduction in cell viability at 10 nM in presence of siCBX5 after 3 days by XTT assay; assay type: functional, cell-based; details: time 3.0 day; method in brief: as §4
[20] = test system: OVCAR-8; experiment: Induction of abnormal nuclear morphology in human OVCAR-8 cells assessed as loss of nuclear roundness at 10 nM in presence of siCBX5 by immunostaining; assay type: functional, cell-based
Method in brief: (§5)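 Ovcar8 cells were transfected with 20nM siRNA; for co-transfection, 10nM of each. At 24hr they were plated on coverslips, and 8hr later LY2606368 10nM was added for 24hr. Cells were fixed (4% paraformaldehyde), permeabilized (0.25% Triton X-100), blocked (10% goat serum) and stained for H3K4me3, γ-H2AX and DAPI. Sphericity is the ratio of two perpendicular nuclear diameters, over multiple fields of 10-40 cells.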

[21] = test system: SK-OV-3; experiment: Cytotoxicity against human SK-OV-3 cells assessed as reduction in cell viability at 10 nM in presence of siCBX5 after 3 days by XTT assay; assay type: functional, cell-based; details: time 3.0 day; method in brief: as §4
[22] = test system: OVCAR-8; experiment: Induction of abnormal nuclear morphology in human OVCAR-8 cells at 10 nM by immunostaining; assay type: functional, cell-based; method in brief: as §5

## Cc1sc2c(c1C)C(c1ccc(Cl)cc1)=N[C@@H](CC(=O)OC(C)(C)C)c1nnc(C)n1-2
[1]
  IC50: 100 nM
[2]
  inhibition: Active
[3]
  Activity: inactive
[4]
  IC50: 100 nM
[5]
  Activity: inactive
[6]
  Activity: Active
[7]
  inhibition: Active
[8]
  Activity: inactive
[9]
  Activity: inactive
[10]
  IC50: 100 nM
[11]
  IC50: 100 nM
[12]
  Activity: inactive
[13]
  Activity: inactive
[14]
  Activity: inactive
[15]
  Activity: inactive
[16]
  IC50: 100 nM

## COc1cccc(OCCCN)c1-c1cc(Nc2cnc(C#N)cn2)n[nH]1 [PREXASERTIB]
[1]
  IC50: 40 nM
[1]; time 3 day
  IC25: 10 nM
[17]
  Activity: inactive
[18]
  Activity: inactive
[19]
  Activity: inactive
[20]
  Activity: inactive
[4]
  IC50: 3 nM
[4]; time 3 day
  IC25: 1.5 nM
[21]
  Activity: inactive
[10]
  IC50: 10 nM
[10]; time 3 day
  IC25: 4 nM
[11]
  IC50: 12 nM
[11]; time 3 day
  IC25: 6 nM
[22]
  Activity: Active
[16]
  IC50: 10 nM
[16]; time 3 day
  IC25: 5 nM
